Assay type in all cases: functional
The test system of one test is WiDr. In words: Growth inhibition of human WiDr cells after 48 hrs by SRB assay. In short, it runs like this:
(§1)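 Cells from an academic source, kept in 25 cm² flasks in RPMI 1640 with 5% heat-inactivated fetal calf serum. Dosing began day 1 after plating, in triplicate at several dilutions across […]. Vehicle controls got DMSO 0.25% v/v. After 48 h exposure, cells were fixed with ice-cold 50% w/v TCA for 60 min at 4 °C and stained by SRB. OD was read at 492 nm, corrected for medium-only background, and GI50 was derived from dose-response data.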
In general terms: The SRB assay estimates cell density from bound dye.

A further test concerns T47D. In words: Growth inhibition of human T47D cells after 48 hrs by SRB assay. The gist of the method:
as §1

The subject of the next test is SW1573. In words: Growth inhibition of human SW1573 cells after 48 hrs by SRB assay. The following applies: SW1573, 48 h. The gist of the method: as §1
In a further test the test system is HeLa. Briefly: Growth inhibition of human HeLa cells after 48 hrs by SRB assay. In short, it runs like this: as §1
A short description of test [1]: Growth inhibition of human HBL100 cells after 48 hrs by SRB assay. The conditions noted are these: HBL-100, 48 h. In short, it runs like this:
as §1

Where only a bound is given, the exact number is not on record here.

As usually defined, the GI50 is the concentration that inhibits growth by half. A lower GI50 goes with more potent growth inhibition. Turning to `O=C(/C(=C/C1CCCCC1)CCl)c1ccccc1`, the GI50 with WiDr worked out at 22 µM; in the test on T47D, 29 µM; with SW1573, 23 µM; with HeLa, 30 µM; in test [1], 22 µM.

Turning to `O=C(/C(=C/c1ccccc1)CCl)c1ccccc1`, the GI50 worked out at 18 µM with WiDr; 18 µM in the test with T47D; 3.6 µM with SW1573; 23 µM in the test on HeLa; 12 µM in test [1].

In the case of `O=C(/C(=C/c1ccc(Cl)cc1)CCl)c1ccccc1`, the GI50 with WiDr turned out to be 19 µM; with T47D, 17 µM; in the test with SW1573, 3.9 µM; in the test with HeLa, 22 µM; in test [1], 3.2 µM.

As for `O=C(/C(=C/c1ccc(Cl)cc1Cl)CCl)c1ccccc1`, the 50% growth inhibitory concentration (GI50) in the test with WiDr is 13 µM; in the test with T47D it was 6.3 µM; with SW1573, 3.8 µM; with HeLa, 15 µM; in test [1], 3.1 µM.

With `O=C(/C(=C/C1CCCCC1)c1ccccc1)c1ccccc1`, the GI50 in the test with WiDr turned out to be 34 µM; in the test on T47D it was 39 µM; in the test with SW1573, 29 µM; with HeLa, 47 µM; in test [1], 57 µM.

As to `O=C(/C(=C\C1CCCCC1)c1ccccc1)c1ccccc1`, the GI50 amounted to 64 µM in the test with WiDr; 74 µM in the test with T47D; 64 µM in the test with SW1573; 63 µM in the test with HeLa; 59 µM in test [1].

For the compound `O=C(/C(=C\c1ccc(Cl)cc1Cl)c1ccccc1)c1ccccc1`, the GI50 was 46 µM in the test on WiDr; 52 µM in the test with T47D; 41 µM in the test with SW1573; 47 µM in the test on HeLa; above 100 µM in test [1].

With `CC(=O)OC/C(=C\C1CCCCC1)C(=O)c1ccccc1`, the concentration for 50% growth inhibition (GI50) with WiDr was 21 µM; in the test on T47D, 22 µM; in the test with SW1573, 19 µM; in the test on HeLa, 21 µM; in test [1] it was 21 µM.

Take `CCC(/C=C(\COC(C)=O)C(=O)c1ccccc1)CC`: the GI50 in the test on WiDr was 52 µM; in the test with T47D, 89 µM; in the test on SW1573, 77 µM; in the test on HeLa, 50 µM; in test [1], above 100 µM.

Take `CC(=O)OC/C(=C\c1ccccc1)C(=O)c1ccccc1`: the GI50 with WiDr is 17 µM; with T47D, 16 µM; in the test with SW1573, 4.8 µM; in the test on HeLa it was 20 µM; in test [1] it was 17 µM.

With `C=C(C/C(=C\c1ccccc1)C(=O)c1ccccc1)C(=O)c1ccccc1`, the GI50 came to 18 µM with WiDr; 15 µM with T47D; 3 µM in the test on SW1573; 19 µM in the test with HeLa; 10 µM in test [1].

Take `CC(=O)OC/C(=C\c1ccc(Cl)cc1)C(=O)c1ccccc1`: the GI50 in the test with WiDr stood at 4.8 µM; in the test on T47D, 5.3 µM; with SW1573, 2.6 µM; in the test on HeLa, 3.2 µM; in test [1] it was 2.3 µM.

In the case of `C=C(C/C(=C\c1ccc(Cl)cc1)C(=O)c1ccccc1)C(=O)c1ccccc1`, the 50% growth inhibitory concentration (GI50) in the test on WiDr was 20 µM; in the test on T47D it was 19 µM; with SW1573, 6.1 µM; in the test with HeLa, 22 µM; in test [1], 17 µM.

For `CC(=O)OC/C(=C\c1ccc(F)cc1)C(=O)c1ccccc1`, the GI50 in the test on WiDr worked out at 13 µM; in the test with T47D, 14 µM; in the test with SW1573 it was 4.2 µM; in the test with HeLa, 25 µM; in test [1], 17 µM.

In the case of `C=C(C/C(=C\c1ccc(F)cc1)C(=O)c1ccccc1)C(=O)c1ccccc1`, the GI50 with WiDr worked out at 19 µM; in the test on T47D, 15 µM; in the test with SW1573, 3.5 µM; in the test with HeLa, 18 µM; in test [1], 14 µM.

Regarding `CC(=O)OC/C(=C/c1ccccc1Cl)C(=O)c1ccccc1`, the GI50 with WiDr turned out to be 22 µM; in the test on T47D, 19 µM; in the test on SW1573 it was 14 µM; in the test on HeLa it was 24 µM; in test [1], 21 µM.

As to `CC(=O)OC/C(=C\c1ccccc1Br)C(=O)c1ccccc1`, the GI50 in the test with WiDr is 21 µM; in the test with T47D, 17 µM; in the test on SW1573, 14 µM; with HeLa, 20 µM; in test [1] it was 22 µM.

With `CC(=O)OC/C(=C/c1ccccc1Br)C(=O)c1ccccc1`, the GI50 with WiDr is 18 µM; in the test on T47D it was 18 µM; in the test with SW1573 it was 21 µM; with HeLa it was 19 µM; in test [1], 21 µM.

In the case of `CC(=O)OC/C(=C\c1ccccc1F)C(=O)c1ccccc1`, the 50% growth inhibitory concentration (GI50) in the test with WiDr is 19 µM; with T47D, 18 µM; in the test on SW1573, 6.1 µM; with HeLa, 22 µM; in test [1], 17 µM.

With `C=C(C/C(=C\c1ccccc1F)C(=O)c1ccccc1)C(=O)c1ccccc1`, the concentration for 50% growth inhibition (GI50) in the test on WiDr amounted to 17 µM; with T47D, 14 µM; in the test with SW1573 it was 3.5 µM; in the test on HeLa it was 20 µM; in test [1], 15 µM.

For the compound `CC(=O)OC/C(=C\c1ccc(Cl)cc1Cl)C(=O)c1ccccc1`, the GI50 with WiDr amounted to 14 µM; in the test on T47D, 9.5 µM; with SW1573, 3.5 µM; in the test on HeLa, 16 µM; in test [1], 3.1 µM.

As for `CC(=O)OC/C(=C/c1ccc(Cl)cc1Cl)C(=O)c1ccccc1`, the GI50 came to 19 µM in the test with WiDr; 20 µM with T47D; 22 µM with SW1573; 22 µM in the test on HeLa; 23 µM in test [1].

On to `CC(=O)OC/C(=C\c1ccc([N+](=O)[O-])cc1)C(=O)c1ccccc1`, for which the GI50 with WiDr worked out at 23 µM; with T47D, 16 µM; with SW1573 it was 3.8 µM; with HeLa it was 26 µM; in test [1] it was 10 µM.

With `CC(=O)OC/C(=C/c1ccc([N+](=O)[O-])cc1)C(=O)c1ccccc1`, the 50% growth inhibitory concentration (GI50) with WiDr worked out at 83 µM; in the test on T47D, 36 µM; in the test on SW1573, 32 µM; in the test with HeLa it was 36 µM; in test [1], 41 µM.

As for `CC(=O)OC/C(=C\c1ccccc1[N+](=O)[O-])C(=O)c1ccccc1`, the GI50 worked out at 18 µM in the test with WiDr; 21 µM in the test on T47D; 18 µM in the test with SW1573; 25 µM in the test with HeLa; 26 µM in test [1].

In the case of `CC(=O)OC/C(=C/c1ccccc1[N+](=O)[O-])C(=O)c1ccccc1`, the GI50 was above 100 µM in the test on WiDr; 52 µM in the test on T47D; above 100 µM in the test on SW1573; 78 µM in the test on HeLa; above 100 µM in test [1].

Regarding `C=C(C/C(=C\c1ccc(OC)cc1)C(=O)c1ccccc1)C(=O)c1ccccc1`, the GI50 with WiDr worked out at 0.47 µM; in the test with T47D, 0.37 µM; in the test with SW1573 it was 0.45 µM; in the test on HeLa, 0.32 µM; in test [1], 0.53 µM.

In the case of `O=C(OC/C(=C\C1CCCCC1)C(=O)c1ccccc1)c1ccccc1`, the GI50 turned out to be 19 µM in the test on WiDr; 20 µM with T47D; 17 µM in the test on SW1573; 24 µM with HeLa; 23 µM in test [1].

Turning to `O=C(OC/C(=C\c1ccc(Cl)cc1Cl)C(=O)c1ccccc1)c1ccccc1`, the GI50 in the test on WiDr was found to be 17 µM; in the test on T47D it was 17 µM; in the test on SW1573, 3.3 µM; in the test on HeLa it was 20 µM; in test [1] it was 3.1 µM.

As to `O=C(OC/C(=C/c1ccc(Cl)cc1Cl)C(=O)c1ccccc1)c1ccccc1`, the GI50 came to 8.7 µM in the test with WiDr; 5.4 µM with T47D; 29 µM with SW1573; 8.3 µM in the test on HeLa; 26 µM in test [1].

Take `O=C(OC/C(=C\c1ccccc1[N+](=O)[O-])C(=O)c1ccccc1)c1ccccc1`: the GI50 with WiDr was 18 µM; in the test on T47D, 16 µM; in the test on SW1573 it was 4.3 µM; in the test with HeLa it was 22 µM; in test [1] it was 3.9 µM.

Take `O=C(OC/C(=C/c1ccccc1[N+](=O)[O-])C(=O)c1ccccc1)c1ccccc1`: the GI50 in the test with WiDr was 21 µM; in the test with T47D, 18 µM; in the test on SW1573, above 100 µM; in the test with HeLa, 30 µM; in test [1], above 100 µM.

Take `CC(=O)OC/C(=C\C1CCCCC1)C(=O)c1ccc(Cl)cc1`: the GI50 in the test with WiDr was found to be 21 µM; in the test on T47D, 18 µM; in the test with SW1573, 18 µM; in the test on HeLa, 24 µM; in test [1], 31 µM.

Regarding `CC(=O)OC/C(=C\c1ccc(Cl)cc1)C(=O)c1ccc(Cl)cc1`, the GI50 in the test on WiDr was 18 µM; with T47D, 5.4 µM; with SW1573, 3.4 µM; with HeLa it was 19 µM; in test [1], 4 µM.

As for `CC(=O)OC/C(=C/c1ccc(Cl)cc1)C(=O)c1ccc(Cl)cc1`, the GI50 in the test on WiDr was 17 µM; with T47D, 12 µM; in the test on SW1573 it was 5.3 µM; with HeLa, 5.7 µM; in test [1] it was 16 µM.

For the compound `C=C(C/C(=C\c1ccc(Cl)cc1)C(=O)c1ccc(Cl)cc1)C(=O)c1ccc(Cl)cc1`, the GI50 is 24 µM with WiDr; 17 µM in the test on T47D; 5.3 µM in the test on SW1573; 21 µM in the test with HeLa; 16 µM in test [1].

Turning to `CC(=O)OC/C(=C\c1ccc(Cl)cc1Cl)C(=O)c1ccc(Cl)cc1`, the GI50 with WiDr came to 8.1 µM; in the test with T47D it was 5.2 µM; with SW1573, 3.4 µM; in the test on HeLa, 4.6 µM; in test [1], 3.2 µM.

For the compound `CC(=O)OC/C(=C/c1ccc(Cl)cc1Cl)C(=O)c1ccc(Cl)cc1`, the 50% growth inhibitory concentration (GI50) is 20 µM with WiDr; 20 µM with T47D; 21 µM in the test on SW1573; 19 µM in the test on HeLa; 22 µM in test [1].

Values taken from ChEMBL document CHEMBL3085652, “Synthesis and antiproliferative activity of α-branched α,β-unsaturated ketones” (2013).
